EBI2 antag = EBI2 (human) antagonism; P32249; EBI2 beta-arrestin recruitment, luminescence, 7a,25-OHC stimulated; inhibition, % at 5 µM; 0.81% of 360,000 active; AID 651636; in the data active = inhibition above about 38%;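 note: enzyme fragment complementation signal reports receptor beta-arrestin coupling in cells; 0% = agonist plus DMSO wells and 100% = wells without agonist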
CXCR6 block = blocks human CXCR6 beta-arrestin recruitment. O00574. CHO-K1 PathHunter CXCR6 beta-arrestin, luminescence. inhibition, % at 20 µM. 0.36% of 360,000 active. AID 602244; in the data active = inhibition above about 34%, passing the limit was not always enough;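 note: antagonist mode with CXCL16 agonist at 10 nM final; 0% = 10 nM CXCL16 with DMSO and 100% = unstimulated wells without agonist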
CCR6 antagonist = CCR6 (human) receptor antagonism. AID 493098. CHO-K1 CCR6 PathHunter beta-arrestin, luminescence, CCL20-stimulated. P51684. inhibition, % at 20 µM. 0.49% of 340,000 active;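 active = compounds whose inhibition of the agonist-driven luminescence signal at 20 µM reaches about 50%, limit read from the data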;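 note: cells stimulated with CCL20 at 14 nM final; plate controls were DMSO with CCL20 for no effect and DMSO without agonist for full effect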
Target sequence (P51684 whole entry, looked up): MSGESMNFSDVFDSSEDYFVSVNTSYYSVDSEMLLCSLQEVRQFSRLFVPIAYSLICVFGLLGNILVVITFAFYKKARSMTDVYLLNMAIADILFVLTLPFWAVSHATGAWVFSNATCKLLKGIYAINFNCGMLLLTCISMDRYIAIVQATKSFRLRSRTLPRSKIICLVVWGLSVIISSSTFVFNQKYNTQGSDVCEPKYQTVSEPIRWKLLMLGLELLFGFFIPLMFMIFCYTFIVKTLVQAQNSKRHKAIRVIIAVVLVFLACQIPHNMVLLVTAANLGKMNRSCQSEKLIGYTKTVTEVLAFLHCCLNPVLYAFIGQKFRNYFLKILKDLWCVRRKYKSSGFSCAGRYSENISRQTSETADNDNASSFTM
APJ ag = agonists of human APJ apelin receptor; CHO-K1 APJ PathHunter beta-arrestin, luminescence; 0% DMSO wells, 100% apelin; activation, % at 20 µM; 0.11% of 330,000 active; AID 2520;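 active = activation more than six SD over the plate average, tested at 20 µM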;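 note: 0% = DMSO alone and 100% = apelin-13 at 10 nM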
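Assay system: CHO-K1 cells stably expressing ProLink-tagged human APJ and arrestin–beta-gal acceptor. Compound dosing: 20 µM single point, 1% DMSO. Times: 16-18 h seeding, 90 min dark compound exposure, 60 min detection. Detection: beta-gal luminescence. Evaluation: APJ–arrestin association signal. Controls: negative DMSO alone, positive Apelin-13 at 10 nM.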
APJ antagonist = antagonists of human APJ apelin receptor; P35414; CHO-K1 APJ beta-arrestin complementation, luminescence; inhibition, % at 20 µM; 0.32% of 330,000 active; AID 2521;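 active = inhibition above about 40% at 20 µM, limit read from the data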;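 note: cells challenged with 10 nM apelin-13 agonist together with compound; plate controls were apelin-13 plus DMSO wells for no effect and DMSO wells lacking apelin-13 for full effect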
FXN GAA850 act = frataxin GAA850 promoter activation | HEK293 lucGAA850 FXN promoter luciferase reporter, 24 h; percent of 10 µM SAHA response | 0.56% of 360,000 active | activation, % at 6 µM | AID 540364;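 active = activation above the average of all compounds screened plus 3 SD, cutoff fixed separately per campaign, cut at about 7.5% in these data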;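 note: 0% = DMSO wells and 100% = 10 µM SAHA wells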
CXCR6 antag conf = confirmation of human CXCR6 receptor antagonists | shares compounds with CXCR6 block | CHO-K1 CXCR6 PathHunter beta-arrestin, luminescence | inhibition, % at 20 µM | 65% of 700 active;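 active = mean inhibition over four retests above 40%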;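 note: receptor stimulated with 10 nM CXCL16 agonist; beta-galactosidase fragment complementation upon beta-arrestin recruitment to receptor; plate controls were CXCL16 plus DMSO for no effect and DMSO without CXCL16 for full effect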
EBI2 conf = confirmation of human EBI2 receptor antagonists; inhibition, % at 5 µM; EBI2 beta-arrestin luminescence, 7a,25-OHC antagonism; AID 651997; 29% of 2,400 active; shares compounds with EBI2 antag;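 active = inhibition of at least 50%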
EBI2 ag = counter-screen for EBI2 antagonists: EBI2 agonist activity; activation, % at 5 µM; EBI2-expressing cells, agonist mode, luminescence, 60 min; 0% vehicle, 100% 7α,25-dihydroxycholesterol control; 2,400 tested, under 10 active; shares compounds with EBI2 antag;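 active = activation of at least 50%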
bGal cs = counter-screen for EBI2 antagonists: E. coli beta-galactosidase inhibition; shares compounds with EBI2 antag; 1% of 2,400 active; inhibition, % at 5 µM; purified beta-galactosidase, luminescent Galacton Star, 15 min;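 active = replicate-average signal at least 3 plate SD below neutral wells, shown as high inhibition, flagging enzyme-inhibiting false positives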;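 note: 0% = DMSO wells with enzyme and 100% = wells lacking enzyme; higher means stronger loss of beta-gal luminescence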
Active calls of the source: *. In the library only some 2% were active in any assay of this set; here they are far more common.

`COc1ccc(C(=O)N/N=C(\C)c2ccccn2)cc1OC` gave EBI2 antag 58.0*, CXCR6 block 50.8*, CCR6 antagonist 74.8*, APJ ag -21.2, APJ antagonist 75.5*, FXN GAA850 act -0.6, CXCR6 antag conf 69.4*, EBI2 conf 83.9*, EBI2 ag -0.7 and bGal cs -0.4.
Cc1n[nH]c(=S)n(NC(=O)CC(=O)Nn2c(=S)[nH]nc(C)c2=O)c1=O was read as EBI2 antag 44.4*, CXCR6 block 103.1*, APJ ag -2.5, APJ antagonist 9.8, FXN GAA850 act 0.2, CXCR6 antag conf 115.0*, EBI2 conf 21.6, EBI2 ag -4.2 and bGal cs 17.0*.
O=C(c1ccc(S(=O)(=O)Nc2cccc(C(F)(F)F)c2)cc1)N1CCN(c2ccccc2O)CC1 was read as EBI2 antag 6.5, CXCR6 block -1.3, CCR6 antagonist -2.3, APJ ag 7.9, APJ antagonist -16.2 and FXN GAA850 act 2.6.
For Cc1ccc(NC(=S)NNc2ncc(C(F)(F)F)cc2Cl)cc1 the results were EBI2 antag 42.3*, CXCR6 block 77.5*, CCR6 antagonist 90.4*, APJ ag -2.0, APJ antagonist -18.2, FXN GAA850 act -2.3, CXCR6 antag conf 58.2*, EBI2 conf 32.6, EBI2 ag -1.2 and bGal cs 15.0.
For Cc1ccc(N=Nc2ccc(O)c3ncccc23)cc1 the results were EBI2 antag 8.4, CXCR6 block 3.7, CCR6 antagonist 7.6 and FXN GAA850 act 4.3.
`Cc1ncc2c(n1)NC(=O)NC2` gave EBI2 antag 5.0, CXCR6 block -3.6, CCR6 antagonist 5.5 and FXN GAA850 act 1.4.
Screening CCC(CC)C(=O)N(C)c1c(C)nc2c(OCc3ccc(Cl)cc3Cl)cccn12 returned EBI2 antag 47.3*, CXCR6 block 50.8*, FXN GAA850 act -0.7, CXCR6 antag conf 23.5, EBI2 conf 45.7, EBI2 ag -1.2 and bGal cs 8.3.
Screening O=C(O)CCC1(CCC(=O)O)CCCC(CCC(=O)O)(CCC(=O)O)C1=O returned EBI2 antag -15.3, CXCR6 block -4.7, CCR6 antagonist 12.1 and FXN GAA850 act 0.9.
C/C(=N\NC(=O)c1cc(-c2cccs2)nc2ccccc12)c1ccccn1 was read as EBI2 antag 66.0*, CXCR6 block 44.7*, CCR6 antagonist 29.3, APJ ag -8.0, APJ antagonist 39.2, FXN GAA850 act 2.3, CXCR6 antag conf 44.0*, EBI2 conf 48.3, EBI2 ag -2.7 and bGal cs -9.8.
For O=[N+]([O-])c1ccc(N/N=C/c2sc(N3CCOCC3)nc2-c2ccccc2)c(S(=O)(=O)Nc2ccc(Cl)cc2)c1 the results were EBI2 antag 51.5*, CXCR6 block 51.7*, CCR6 antagonist 83.0*, FXN GAA850 act -0.2, CXCR6 antag conf 61.6*, EBI2 conf 30.3, EBI2 ag -1.5 and bGal cs 12.5.
For Cc1ccc(C)c(CNc2ccc(S(=O)(=O)N3CCCCC3)cc2)c1 the results were EBI2 antag 43.6, CXCR6 block 8.2, CCR6 antagonist 17.8, APJ ag -2.5, APJ antagonist -17.6 and FXN GAA850 act 2.7.
Cc1c(C(=O)N2CCN(c3ncccn3)CC2)oc2ccc(F)cc12 was read as EBI2 antag 37.5, CXCR6 block -7.4, CCR6 antagonist 3.7, APJ ag 0.5, APJ antagonist 2.5 and FXN GAA850 act 2.3.
